This sample holds only a part of the variants without activity.
B1: tRNA (parent)
chain: GUUCCGUUGGCGUAAUGGUAACGCGUCUCCCUCCUAAGGAGAAGACUGCGGGUUCGAGUCCCGUACGGAACG

Variants of: B1
Assay: yeast fitness relative to wild type (ratio to wild type); higher = fitter; tRNA-Arg(CCU), competitive growth, 37 C, YPD
Summary of the method: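 The tRNA-Arg(CCU) gene variants were made by chemical synthesis with a 3% per-site mutation rate at 69 sites and inserted at the native genomic locus of Saccharomyces cerevisiae. After pooling, the strains were competed in YPD at 37°C for 24 hours in six parallel replicates. Gene amplicons from the start population and each end population were read by 100-nucleotide paired-end sequencing, and Darwinian fitness relative to wild type was taken from genotype frequency changes. Genotypes needed ≥ 100 starting reads, and estimates < 0.5 were set to 0.5.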

Row | Variant | yeast fitness
1 | C11U G17A A40C | ≤ 0.5
2 | C11U C29G C33U C60U A65U A69U | ≤ 0.5
3 | G12A A21U | 0.729
4 | C11U C34A | 0.758
5 | G12A A14C C31U | ≤ 0.5
6 | G12A C46U G51A C66U | 0.615
7 | C11U G23A U35C | 0.573
8 | C11U C31U C46G U47A A65C | ≤ 0.5
9 | G12A G48C | 0.754
10 | G12A A15C | 0.773
11 | G12C C46A G68U | ≤ 0.5
12 | G12A G41C A45C G68A | ≤ 0.5
13 | C11U U26G U35C G63A A70G | ≤ 0.5
14 | G12C A20C G48A | 0.749
15 | G12A C46A U47A | 0.75
16 | G12C G17A A20U G58U | ≤ 0.5
17 | G12A U47C C49A A57U | 0.53
18 | G12A A15G A43C | ≤ 0.5
19 | C11U U32C A45C | 0.885
20 | G12A U35G G58A G68A | ≤ 0.5
21 | C11U C24G A57G | ≤ 0.5
22 | C11U C49A A57C | ≤ 0.5
23 | C11U U28A G58C A70C | ≤ 0.5
24 | G12C C27A G56C | 0.702

Row | Variant | yeast fitness
25 | G12C C60A | 0.588
26 | G12A A15G A43C A65G | ≤ 0.5
27 | C11U G18A A36U G48C C49U | 0.558
28 | G12A C29A A42U A45U C61G | ≤ 0.5
29 | C11U C30U G52C | ≤ 0.5
30 | C11U U19A C29G | 0.704
31 | C11U U28G C30A | ≤ 0.5
32 | G12C A20C C31G | 0.596
33 | C11U C30A | 0.823
34 | C11U C24U C29G G38A A40C | ≤ 0.5
35 | G12C A15U C33U C49G G58A | ≤ 0.5
36 | C11U C49G C62U | ≤ 0.5
37 | C11U U13G U19A C22G G25A C61A | ≤ 0.5
38 | C11U C33G A37U | ≤ 0.5
39 | C11U C29G | 0.687
40 | C11U C29U | 0.738
41 | C11U C24U C29G G38A A40C C61A A65G | ≤ 0.5
42 | C11U C24A A42G A57U U64A A69U | 0.505
43 | G12A G39C C46A | 0.554
44 | G12A C27U C49U | 0.611
45 | C11U U35A G38A G56C | ≤ 0.5
46 | C11U G18C C31U C62U | ≤ 0.5
47 | C11U G41A C60G A65G | 0.624
48 | C11U G39A | 0.947

Row | Variant | yeast fitness
49 | C11U G39U | 0.835
50 | G12C A57C | 0.545
51 | C11U C46U A65U A69U | 0.54
52 | G12A A57G | 0.909
53 | G12A A57U | 0.668
54 | C11U U28G G51C U64A C66U A69C | ≤ 0.5
55 | C11U C31G C46A G63C A65U | 0.531
56 | C11U C61U A65C | ≤ 0.5
57 | G12A C60A | 0.579
58 | G12A C60U | 0.777
59 | G12C A15U C24A G48C C61U | ≤ 0.5
60 | G12C A15U C24A | 0.528
61 | G12A U32G C46A | ≤ 0.5
62 | G12A C24A A45G G50A | ≤ 0.5
63 | G12C C22U A40C G52C G67A | ≤ 0.5
64 | C11U G12A C31U | 0.532
65 | G12A G18C C29U A57C A65C | ≤ 0.5
66 | G12C C33U A42C | ≤ 0.5
67 | G12A C27A G67C | 0.548
68 | G12C A70U | 0.707
69 | G12C C46U C49G A70U | 0.526
70 | G12A C27A C30G | 0.626
71 | G12A A36C A37C U53G A70C | ≤ 0.5
72 | G12A G23A C27G C30G | ≤ 0.5

Row | Variant | yeast fitness
73 | C11U U59A | 0.757
74 | G12A G25C C30G | ≤ 0.5
75 | G12A C22G C29G C30U A36U U47C | 0.571
76 | G12A C30G C46G | ≤ 0.5
77 | C11U G68C | 0.814
78 | C11U G68U | 0.898
79 | C11U G52A A65U | 0.567
80 | G12A U19C G23C G67C | ≤ 0.5
81 | C11U C24G U59A C60A | ≤ 0.5
82 | C11U U54C C61U | ≤ 0.5
83 | G12A G17A U26G C33A A37U A45U | ≤ 0.5
84 | G12A G18C A42U A70G | 0.598
85 | G12C A20C C31G A65G | 0.527
86 | G12C C27A G38A | 0.584
87 | G12A U35A G58A | 0.524
88 | C11U U35A G38A C55G | ≤ 0.5
89 | G12A G25A C62G | ≤ 0.5
90 | C11U C27A U54G | ≤ 0.5
91 | G12A C46G | 1
92 | G12C C22G C55U | 0.581
93 | C11U U13C C24A A43C G50C C60G A70U | 0.567
94 | G12A A43U A45C C49U G67C | ≤ 0.5
95 | G12A A21C A70U | 0.563
96 | G12A C22A A36G A37G A57U | ≤ 0.5

Row | Variant | yeast fitness
97 | G12A C24A A36U G51C C55U A69C A70U | 0.532
98 | C11U U19C C31A G50U C62G | ≤ 0.5
99 | G12A U59A | 0.8
100 | G12A U19C A21U G58C | 0.94
101 | G12A C60A A70G | ≤ 0.5
102 | C11U C66U A69G | 0.639
103 | G12C C22U U54C C61U | 0.532
104 | G12A G58C | 0.935
105 | G12A G25A C30G G58C C66A | ≤ 0.5
106 | C11U C30G U35A C46U G51A G56A | ≤ 0.5
107 | G12C C34U C46A | ≤ 0.5
108 | G12A C27U G67A | 0.571
109 | G12C C34A G58C A65U A69C | ≤ 0.5
110 | G12C A43C | 0.825
111 | G12C A43G | 0.694
112 | G12A C34G A37G G38A G50A | ≤ 0.5
113 | G12A C61G | 0.605
114 | G12A C22A C29U A69U | ≤ 0.5
115 | C11U C46G C61U | 0.596
116 | G12C C29G | 0.58
117 | G12A G52A G68A | ≤ 0.5
118 | G12A G41U | 0.819
119 | C11U G12A G51C C62U | ≤ 0.5
120 | C11U C49U G56A A65C | ≤ 0.5

Row | Variant | yeast fitness
121 | G12A G52A U59A A69C A70C | ≤ 0.5
122 | G12A A20U C62U A65G | ≤ 0.5
123 | C11U C29A A36U G50C C55G C61G | 0.592
124 | C11U G23C C27A A69U | ≤ 0.5
125 | C11U C22U C34A A40U | ≤ 0.5
126 | G12A A43U G58C | 0.632
127 | C11U C24G C33A A42G | ≤ 0.5
128 | C11U C55A C66A | ≤ 0.5
129 | C11U G44A C49U | 0.81
130 | G12A A15U C24A A45G | ≤ 0.5
131 | C11U U28A C33G | 0.619
132 | G12A A45C C49G | 0.619
133 | C11U C31U C61U A69U | ≤ 0.5
134 | G12A C24A A36U A69C | 0.599
135 | C11U U19G C34U G56A | ≤ 0.5
136 | C11U G56A C62A | 0.567
137 | C11U G56A C62G | ≤ 0.5
138 | G12A U32C U47A C49G C60U | ≤ 0.5
139 | C11U C31U U35C A69U | ≤ 0.5
140 | C11U U28G | 0.792
141 | C11U C55U U59C A65C | ≤ 0.5
142 | G12C C24G U35C | ≤ 0.5
143 | G12A C24G A40C A42G A43C C46U G68C A69U | ≤ 0.5
144 | G12C A65U | 0.735

Row | Variant | yeast fitness
145 | G12C A20C G58C A70U | ≤ 0.5
146 | G12A A21G G48A A65U | 0.534
147 | G12A G23A U28G C49U G56C A65U | 0.526
148 | C11U G18C C31U | ≤ 0.5
149 | G12A C33U | 0.839
150 | G12A A15G G39C | ≤ 0.5
151 | C11U U13A G41A A45U G58U C60A | ≤ 0.5
152 | G12A A57C C66G | ≤ 0.5
153 | G12C C30U A70U | ≤ 0.5
154 | C11U C29U U59C | ≤ 0.5
155 | G12A A43U A45C G67C | 0.542
156 | C11U C29G A37C A42U A57G G67A | 0.566
157 | C11U C22U C66U A70C | ≤ 0.5
158 | C11U U28C U32G | 0.569
159 | C11U C66G A69U | 0.555
160 | G12A U13C U16A U19G G23A G58A G68A | ≤ 0.5
161 | G12A C24U C61A G67A | ≤ 0.5
162 | G12A A21C U59A G67A | ≤ 0.5
163 | G12C A42G A45G | 0.627
164 | C11U U54A G58C | ≤ 0.5
165 | C11U U19A A43U U59A G63A | ≤ 0.5
166 | G12C A43G U54C A69C A70C | ≤ 0.5
167 | G12A A20G G63A | ≤ 0.5

Reference: the RNAGym collection of RNA variant scans (doi:10.1126/science.aae0568)
